Assay outcomes deposited in PubChem by several laboratories.
Hits are enriched below; roughly 1.8% of the tested compounds scored in any of these assays.
Rin1 Abl inh: blocks binding of human Rin1 to Abl | P00519+Q13671 | TR-FRET Rin1/Abl binding, biochemical | inhibition, % at 7.35 µM | 360,000 compounds, 0.4% hits | AID 588664; in the data active means inhibition above about 5%, passing the limit was not always enough
Tb MetRS inh: blocks T. brucei methionyl-tRNA synthetase activity | 360,000 compounds, 0.4% hits | inhibition, % at 11.9 µM | AID 624268 | purified T. brucei MetRS, ATP depletion, Kinase-Glo luminescence;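 active means inhibition above a per-plate cutoff of the control wells' mean inhibition plus 3 SD, cut at about 5.5% in these data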;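 further: 0% = DMSO wells median and 100% = median of wells with control inhibitor compound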
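Dosing: 11.9 µM compound single dose, 0.9% DMSO; Assay system: purified T. brucei MetRS enzyme; Measured by: Kinase-Glo luciferase luminescence reporting remaining unconsumed ATP; Schedule: 15 min plus 2 h at 25 °C.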
Rev-erbA mod: Rev-erb alpha (human) modulation; P20393; Rev-erbα–FITC-DNA binding, fluorescence polarization, 90 min; activity, % at 10 µM; 370,000 compounds, 0.79% hits; AID 1259318;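 active means activity above about 14%, limit read from the data; passing the limit was not always enough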;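 further: 0% = DMSO wells with 35 nM protein and 100% = DMSO wells with 750 nM protein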
Target sequence (P20393 whole entry, looked up): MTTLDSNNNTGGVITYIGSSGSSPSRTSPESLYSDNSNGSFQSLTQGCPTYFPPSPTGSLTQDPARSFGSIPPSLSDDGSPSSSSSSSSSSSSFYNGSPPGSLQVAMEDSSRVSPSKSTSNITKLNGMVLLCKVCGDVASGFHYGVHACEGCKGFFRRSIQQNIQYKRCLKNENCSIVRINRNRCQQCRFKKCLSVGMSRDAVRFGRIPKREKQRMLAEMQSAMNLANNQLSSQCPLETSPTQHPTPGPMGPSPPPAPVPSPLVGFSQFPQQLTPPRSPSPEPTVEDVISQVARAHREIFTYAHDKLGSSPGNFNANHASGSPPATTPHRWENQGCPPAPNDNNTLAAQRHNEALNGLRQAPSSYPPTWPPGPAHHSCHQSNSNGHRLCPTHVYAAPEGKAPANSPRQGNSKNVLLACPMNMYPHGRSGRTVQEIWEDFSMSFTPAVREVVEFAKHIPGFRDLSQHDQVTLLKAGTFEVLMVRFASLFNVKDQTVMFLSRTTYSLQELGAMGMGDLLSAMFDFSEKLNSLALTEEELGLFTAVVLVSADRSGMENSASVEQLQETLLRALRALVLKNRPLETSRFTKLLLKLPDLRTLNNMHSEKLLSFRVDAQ
PG9 Ab binder: small molecules binding HIV-1 gp120 antibody PG9 | 360,000 compounds, 0.43% hits | AID 624416 | TR-FRET gp120-PG9 antibody binding | inhibition, % at 6.7 µM; in the data active means inhibition above about 8.5%
Rev-erbA confirm: Rev-erb alpha (human) modulation, hit confirmation; shares compounds with Rev-erbA mod; Rev-erb alpha FITC-DNA binding, fluorescence polarization, 90 min; activation, % at 25 µM; 3,000 compounds, 61% hits; AID 1259319;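 active means activation at or above a set limit, or at least 3 SD above the negative control mean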;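 further: 0% = 35 nM protein with DMSO and 100% = 750 nM protein high control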
RORg DNA counter: affects RORgamma DNA binding in a Rev-erb alpha counter-screen | purified RORgamma protein-FITC-DNA binding, fluorescence polarization | IC50, µM | 910 compounds, 8% hits | shares compounds with Rev-erbA mod;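 active means Compounds whose fitted half-maximal concentration for disrupting protein-DNA binding is below 10 micromolar; the record names Rev-erb in its text, so the target is in doubt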
* = called active by the depositor; i = inactive; / = not tested or not shown.

SMILES	Rin1 Abl inh	Tb MetRS inh	Rev-erbA mod	PG9 Ab binder	Rev-erbA confirm	others
COC(=O)c1ccc(Cn2ccc3ccc(-c4ccc5ccn(C(=O)C6CCCCC6)c5c4)cc32)cc1	/	/	25*	/	34*	RORg DNA counter=i
CCN(CC)C(=O)c1ccc(/C=C/c2c[nH]c3ccccc23)[n+](C)c1	-65	0	45*	-12	50*	RORg DNA counter=>40
CCOC(=O)c1sc(NC(=O)c2ccccc2C(=O)O)c(C(=O)OCC)c1C	-1	-1	6	1	/
CCCc1c(C(=O)N/N=C/c2ccc(C)o2)nnn1-c1nonc1N	-5	0	-4	2	/
CCOc1cccc2sc(NC(=O)c3ccc(Br)s3)nc12	-3	0	30*	0	33*	RORg DNA counter=>40
CCOc1ccc(NC(=O)CN2C(=O)c3cccc4cccc2c34)cc1	/	/	10	1	/
O=C(CN1CCc2onc(-c3ccc(-n4cc(-c5ccccc5)nn4)cc3)c2C1=O)N1CCOCC1	/	/	-1	/	/
N/C(=N\c1nc2ccccc2o1)NC(=O)c1ccccc1F	-4	1	-3	0	/
Fc1ccc(-c2nc3ccccc3c3nc4ccccc4n23)cc1	-2	0	26*	1	19*
CCn1cc(C(=O)NCCc2ccc(OC)cc2)c(=O)c2ccc(C)nc21	-3	0	10	1	/
N#Cc1cc2ccccc2nc1SCC(=O)Nc1ccc(S(=O)(=O)N2CCCC2)cc1	-3	0	30*	0	24*
CCCCOC(=O)c1cc(C)nc2ccc(Br)cc12	-6	0	44*	7	33*	RORg DNA counter=>40
CC1(C(=O)OCC(=O)Nc2cc(S(=O)(=O)N3CCOCC3)ccc2Cl)CC1(Cl)Cl (configuration not stated)	1	0	7	-1	/
CC(=O)Oc1ccc(/C=N\NC(=O)c2cc3c(ccc4ccccc43)o2)cc1	0	-1	33*	-2	33*	RORg DNA counter=>40
COc1ccc(Cn2ccc3ccc(-c4ccc5ccn(C(=O)C6CC6)c5c4)cc32)cc1	/	/	1	/	/
O=c1oc(Nc2cccc(F)c2)nc2ccccc12	1	0	-2	-1	/
C=CCn1c(COc2ccc(Cl)cc2)nnc1SCC(=O)c1ccccc1	/	/	6	/	/
COc1ccc(C(C)=O)cc1CC1(C)C(=O)Nc2ccc(-c3ccccc3OC)cc21 (configuration not stated)	-4	-1	1	0	/
CN(C)c1ccc(N=Nc2ccccc2C(=O)OCC(=O)N2CCCC2)cc1	-17	0	36*	-8	40*	RORg DNA counter=1.2*
Cc1ccc(CNc2nc3ccc(C)cc3n3cnnc23)cc1	3	0	-13	-1	/
CN(C)c1ccc(CNC(=O)C2(C)Cc3c(-c4ccccc4)ccnc3O2)cc1 (configuration not stated)	1	0	-7	-1	/
CN(CCOc1ccccc1)C(=O)CCc1nc2sc3c(c2c(=O)[nH]1)CCCC3	-2	0	6	0	/
CCc1ccc(-c2cc(C(F)(F)F)n3nc(C(=O)Nc4cnn(Cc5ccccc5C)c4)cc3n2)s1	-1	-1	37*	0	13
COc1ccc(-c2cc(=O)oc3c(C)c(OCC(=O)Nc4cccnc4)ccc23)cc1	3	0	28*	-1	2
CC1CCCN(Cc2nc(Cc3ccccc3Cl)no2)C1 (configuration not stated)	-4	-1	2	1	/
C[C@H](O)[C@@H]1CN2CCc3c([nH]c4cccc(-c5ccccc5)c34)[C@@H]2C[C@@H]1N(C)C(=O)c1ccco1	/	/	-2	/	/
O=C1C2C3C=CC(C3)C2C(=O)N1c1cccc(-c2nc3ccccc3o2)c1 (configuration not stated)	-3	0	29*	1	12
CCC[C@H]1[C@@H](N(C)Cc2cccs2)CC[C@@]23CCCN2C(=O)CCC[C@@H]13	/	/	43*	/	52*	RORg DNA counter=>40
Cc1cc(NC(=O)CSc2nc3ccccc3cc2C#N)no1	0	0	27*	-10	18*
